Sampled rows, rich in hits. Any-hit rate of the full collection: about 2%.
Casp6 inh – human caspase-6 inhibitors, primary screen, biochemical, VEID-R110 fluorescence, single point, set 2. P55212. purified caspase-6, Z-VEID-R110 cleavage fluorescence. inhibition, % at 12.5 µM. 350,000 compounds, 0.53% hits;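 active = mean inhibition across replicates at least about 35%, with every replicate also reaching that limit, limit read from the data; inconclusive = only one of the two criteria met; inactive = neither criterion met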;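 note: 0% = median of neutral control wells and 100% = no fluorescence left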
Target sequence (P55212 24-179 limits assumed): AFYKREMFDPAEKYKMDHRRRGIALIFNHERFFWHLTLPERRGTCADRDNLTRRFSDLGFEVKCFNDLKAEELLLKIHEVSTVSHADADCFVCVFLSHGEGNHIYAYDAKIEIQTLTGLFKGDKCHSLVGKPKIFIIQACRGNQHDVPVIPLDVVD
Target sequence (P55212 194-293 limits assumed): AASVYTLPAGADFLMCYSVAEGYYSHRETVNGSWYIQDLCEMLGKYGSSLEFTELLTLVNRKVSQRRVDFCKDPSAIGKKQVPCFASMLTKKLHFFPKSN
DENV2 CPE rescue – inhibitors of DENV2 cytopathic effect, primary screen, cell-based, plate reader, single concentration; 350,000 compounds, 1.7% hits; CPE inhibition, % at 9.99 µM; DENV2-infected cells, cytopathic effect rescue; in the data active = CPE inhibition above about 20%, passing the limit was not always enough; inconclusive = no clear call, values can overlap the other calls; tested in BHK-21 cells;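 note: 0% = median of neutral control wells and 100% = median of positive control wells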
FN deposition inh – inhibitors of fibronectin matrix deposition, primary screen, AH1F cells, Alexa488-fibronectin fluorescence, plate reader; AH1F fibroblasts, overnight; inhibition, % at 12.6 µM; 350,000 compounds, 0.086% hits; AID 743247, 2014;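 active = mean inhibition across replicates of 30% or more, regardless of how many single replicates reach that level; inconclusive = mean under 30% yet at least half of replicates reach 30%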;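 note: positive control wells lacked labelled fibronectin entirely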
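Material: AH1F fibroblast monolayer depositing Alexa488-labelled fibronectin into matrix | Input: 10000 AH1F cells/well | Medium: DMEM plus 2% serum, read in PBS | Reagent: Alexa488-fibronectin, 24 nM final in well | Compound dosing: One dose per compound, pinned | Schedule: 1 h adhesion, overnight exposure | Measured by: Fluorescence at 485 nm excitation, 525 nm emission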
Xi reactivation – activators of inactive X chromosome reactivation, primary screen, imaging, XiGFP fibroblasts, GFP high-content imaging, set 2. XiGFP mouse fibroblasts, % GFP-positive cells imaging, 3 d; cells co-treated with 5-aza-dC sensitizer; scaled so ellipticine positive control = 100%. activation, % at 7.58 µM. 360,000 compounds, 0.055% hits. AID 743238, 2013;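 active = mean normalized replicate activation at least 10% and every replicate at or above 10%; inconclusive = only one of the two criteria met; inactive = mean below 10% and not all replicates reach 10%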;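 note: 0% = median of on-plate neutral control wells and 100% = ellipticine 6 µM median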
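material = 68-5-11 XiGFP fibroblast line | medium = DMEM plus 5-aza-dC sensitizer | schedule = 3 days compound exposure | benchmarks = positive control ellipticine, 6 µM final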
CaV13 FRET inh – Disruptors of the CACNA1D IQ motif to Ca2+-dependent inactivation inhibitor domain association, primary screening, Förster resonance energy transfer in intact living … | HEK cells, CFP/YFP FRET ICDI-IQ, plate reader, 10 min; percent FRET-ratio fall versus neutral wells | inhibition, % at 12.3 µM | 340,000 compounds, 0.098% hits | AID 743397;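 active = mean replicate inhibition of at least 30% and at least 1% of replicates passing that level; inconclusive = only one of the two criteria is met; inactive = neither criterion is met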;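 note: 0% = median of the neutral control wells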
* = called active by the depositor.

Screening O=C1NCCOCc2cn(nn2)CC[C@H]1Cc1ccccc1 returned FN deposition inh -1 and Xi reactivation 0.
For C[C@@H]1CCCCO[C@@H](CN(C)S(=O)(=O)c2ccc(F)cc2)[C@H](C)CN([C@H](C)CO)C(=O)c2cc(NC(=O)Nc3ccc(C(F)(F)F)cc3)ccc2O1 the results were Casp6 inh 1, DENV2 CPE rescue -4, FN deposition inh -12 and Xi reactivation 0.
For CC(C)C[C@@H](CN1C(=O)C(=O)NC[C@@H]1CC(C)C)NC(=O)Cc1ccccc1 the results were Casp6 inh 0, DENV2 CPE rescue 43*, FN deposition inh -3, Xi reactivation 0 and CaV13 FRET inh -4.
For O=C(Nc1ccc(Cl)c(Cl)c1)N[C@H]1CC[C@H](CCn2cc(C3CCCC3)nn2)O[C@H]1CO the results were Casp6 inh -4, DENV2 CPE rescue 12, FN deposition inh 4 and Xi reactivation 0.
`C[C@@H]1CCCCO[C@@H](CN(C)Cc2ccc(C(F)(F)F)cc2)[C@H](C)CN([C@H](C)CO)C(=O)c2cc(NC(=O)Cc3ccccc3)ccc2O1` gave Casp6 inh 3, DENV2 CPE rescue 40* and Xi reactivation 0.
Cc1cccc(NC(=O)Nc2ccc3c(c2)C(=O)N(C)[C@H]2CC[C@H](CC(=O)NCc4ccccc4Cl)O[C@@H]2CO3)c1 was read as FN deposition inh -14 and Xi reactivation 0.
`COc1ccc(NC(=O)c2cc3ccccc3cc2O)cc1` gave Casp6 inh 2, DENV2 CPE rescue 46*, FN deposition inh -7, Xi reactivation 0 and CaV13 FRET inh -4.
`O=C(C[C@@H]1C=C[C@H](NC(=O)c2ccncc2)[C@H](CO)O1)Nc1ccccc1` gave Casp6 inh 2, DENV2 CPE rescue -3, FN deposition inh 3 and Xi reactivation 0.
Screening O=C(NCc1ccccn1)C(=O)NCC1OCCN1S(=O)(=O)c1ccc(Br)cc1 (stereo not drawn) returned Casp6 inh 1, DENV2 CPE rescue 64* and Xi reactivation 0.
For O=C(O)Cc1ccc(C(=O)CSc2ccccc2)s1 the results were Casp6 inh 49*, DENV2 CPE rescue 3, FN deposition inh 3, Xi reactivation 0 and CaV13 FRET inh -20.
For C/C(C=O)=C/c1ccccc1 the results were Casp6 inh -1 and DENV2 CPE rescue 91*.
Screening Cc1ccc(C(=O)c2ncc[nH]2)cc1 returned Casp6 inh -3, DENV2 CPE rescue 52*, FN deposition inh 6, Xi reactivation 0 and CaV13 FRET inh -9.
CSc1ccccc1OCc1cc(C(=O)N2CCc3c(Cl)cccc3C2)no1 was read as Casp6 inh 64*, DENV2 CPE rescue 4, FN deposition inh 10, Xi reactivation 0 and CaV13 FRET inh -5.
COc1ccccc1N(C(=O)CCl)c1cn(C(C)=O)c2ccccc12 was read as Casp6 inh 19, DENV2 CPE rescue -23, FN deposition inh -1, Xi reactivation 0 and CaV13 FRET inh -19.
Screening CO[C@H]1CN(C)C(=O)c2cc(NC(=O)c3ccccc3F)ccc2OC[C@@H](C)N(C(C)=O)C[C@H]1C returned FN deposition inh -24 and Xi reactivation 0.
COC(=O)c1c(NC(=O)CN2CCN(c3ccccc3Cl)CC2)sc(C)c1C was read as FN deposition inh 34*, Xi reactivation 0 and CaV13 FRET inh -3.
COc1ccc(N2CCN(C(=O)CN(C)S(=O)(=O)c3ccc4c(c3)c(=O)n(C)c(=O)n4C)CC2)cc1 was read as Casp6 inh 0, DENV2 CPE rescue 1, FN deposition inh -24, Xi reactivation 0 and CaV13 FRET inh -7.
For CNC(=O)c1cc(Cl)c(OC)c(OC)c1 the results were Casp6 inh 3, DENV2 CPE rescue -2, FN deposition inh 5, Xi reactivation 1 and CaV13 FRET inh -4.
